Assays:
Format in all cases: functional
[1] = Selectivity ratio of IC50 for cytotoxicity against human MES-SA cells assessed as cell growth inhibition to IC50 for cytotoxicity against multidrug resistance human MES-SA/Dx5 cells assessed as cell growth inhibition
[2] = Selectivity ratio of IC50 for cytotoxicity against human A-431 cells assessed as cell growth inhibition to IC50 for cytotoxicity against human A-431 cells expressing ABCB1 assessed as cell growth inhibition
[3] = Selectivity ratio of IC50 for cytotoxicity against human MES-SA cells assessed as cell growth inhibition in presence of P-gp inhibitor Tariquidar to IC50 for cytotoxicity against multidrug resistance human MES-SA/Dx5 cells assessed as cell growth inhibition in presence of P-gp inhibitor Tariquidar
MES-SA [4] = assay: Cytotoxicity against human MES-SA cells assessed as cell growth inhibition incubated for 72 hrs in presence of P-gp inhibitor Tariquidar by PrestoBlue reagent based cell viability assay
In short: (§1)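 MES-SA and doxorubicin-selected MES-SA/Dx5 cells in DMEM with 10% FBS, 5 mmol/L glutamine, penicillin/streptomycin; 5000 cells/well attached 24 h, serial compound dilutions for 72 h, with or without 1 μM tariquidar. 5% PrestoBlue added after supernatant removal, 1 h at 37 °C, read ex 555/em 585 nm. Mean IC50 with SD, 2–53 independent assays.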

A-431 [5] = assay: Cytotoxicity against human A-431 cells assessed as cell growth inhibition after 72 hrs by PrestoBlue reagent based cell viability assay; settings: A-431, 72 h
In short: (§2)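 A431 and retrovirally P-gp (ABCB1)-transduced A431 cells kept in supplemented DMEM; 5000 cells/well attached 24 h, then serial compound dilutions for 72 h. Medium removed, 5% PrestoBlue (resazurin) added, 1 h at 37 °C, fluorescence ex 555/em 585 nm.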

MES-SA [6] = assay: Cytotoxicity against human MES-SA cells assessed as cell growth inhibition incubated for 72 hrs by PrestoBlue reagent based cell viability assay; in short: as §1
MES-SA/Dx5 [7] = assay: Cytotoxicity against multidrug resistance human MES-SA/Dx5 cells assessed as cell growth inhibition incubated for 72 hrs in presence of P-gp inhibitor Tariquidar by PrestoBlue reagent based cell viability assay; settings: MES-SA/Dx5, 72 h; in short: as §1
MES-SA/Dx5 [8] = assay: Cytotoxicity against multidrug resistance human MES-SA/Dx5 cells assessed as cell growth inhibition incubated for 72 hrs by PrestoBlue reagent based cell viability assay; settings: MES-SA/Dx5, 72 h; in short: as §1
A-431 [9] = assay: Cytotoxicity against human A-431 cells expressing ABCB1 assessed as cell growth inhibition incubated for 72 hrs by PrestoBlue reagent based cell viability assay; settings: A-431, 72 h; in short: as §2

CN1CCN(C(c2ccccn2)c2cc(Cl)c3cccnc3c2O)CC1 (stereo unspecified)
Ratio IC50 [1]: 1.2
Ratio IC50 [2]: 2.8

CN1CCN(C(c2cccnc2)c2ccc3cccnc3c2O)CC1 (stereo unspecified)
Ratio IC50 [1]: 1.5

COCc1cc(CN2CCCC2)c(O)c2ncccc12
Ratio IC50 [3]: 3
Ratio IC50 [2]: 13.1

CCN1CCN(C(c2cccnc2)c2cc(Cl)c3cccnc3c2O)CC1 (stereo unspecified)
Ratio IC50 [1]: 0.9

CN1CCN(Cc2cc(Cl)c3cccnc3c2O)CC1
Ratio IC50 [2]: 2.3

COCc1cc(CN2CCN(C)CC2)c(O)c2ncccc12
Ratio IC50 [2]: 2.9

Oc1ccc(CN2CCN(c3ccccc3)CC2)c2cccnc12
Ratio IC50 [1]: 0.9

Oc1c(CN2CCN(c3ccc(F)cc3)CC2)cc(Cl)c2cccnc12
Ratio IC50 [2]: 1.3

Oc1c(C(c2ccccn2)N2CCCCC2)cc(Cl)c2cccnc12 (stereo unspecified)
Ratio IC50 [3]: 2.5
Ratio IC50 [2]: 2.1

Oc1c(C(c2ccccn2)N2CCOCC2)ccc2cccnc12 (stereo unspecified)
Ratio IC50 [1]: 1.6

CC(C)OCc1cc(CN2CCN(c3ccccc3)CC2)c(O)c2ncccc12
Ratio IC50 [1]: 4.3
Ratio IC50 [3]: 1.5
Ratio IC50 [2]: 3.9

Oc1c(CN2CCN(c3ccccn3)CC2)cc(Cl)c2cccnc12
Ratio IC50 [2]: 1.2

Oc1c(CN2CCN(c3ccccc3)CC2)cc(Cl)c2cccnc12
Ratio IC50 [1]: 6
Ratio IC50 [2]: 1.3

CCCCOCc1cc(CN2CCN(C)CC2)c(O)c2ncccc12
Ratio IC50 [2]: 2.4

CCN(CC)Cc1ccc2cccnc2c1O
Ratio IC50 [2]: 2.7

Oc1c(CN2CCCC2)ccc2cccnc12
Ratio IC50 [2]: 5.2

Oc1c(CN2CCCCC2)cc(Cl)c2cccnc12
Ratio IC50 [2]: 3.9

CC(C)OCc1cc(CN2CCOCC2)c(O)c2ncccc12
Ratio IC50 [2]: 2.5

CCN1CCN(Cc2ccc(O)c3ncccc23)CC1
Ratio IC50 [1]: 0.8

Oc1c(C(c2ccncc2)N2CCOCC2)ccc2cccnc12 (stereo unspecified)
Ratio IC50 [3]: 1.4

Oc1ccc(CN2CCCCCC2)c2cccnc12
Ratio IC50 [1]: 1.2

Oc1c(C(c2cccs2)N2CCOCC2)cc(Cl)c2cccnc12 (stereo unspecified)
Ratio IC50 [1]: 0.6

Oc1c(C(c2ccccn2)N2CCOCC2)cc(Cl)c2cccnc12 (stereo unspecified)
Ratio IC50 [1]: 1.6

Cc1ccc(C(c2cc(Cl)c3cccnc3c2O)N2CCCC2)cc1 (stereo unspecified)
Ratio IC50 [1]: 2.3

Oc1c(C(c2cccs2)N2CCCCC2)ccc2cccnc12 (stereo unspecified)
Ratio IC50 [1]: 0.8

Oc1c(C(c2cccnc2)N2CCOCC2)cc(Cl)c2cccnc12 (stereo unspecified)
Ratio IC50 [1]: 1.6

CCOCc1cc(CN2CCCC2)c(O)c2ncccc12
Ratio IC50 [3]: 1.7
Ratio IC50 [2]: 6

Cc1ccccc1N1CCN(Cc2ccc(O)c3ncccc23)CC1
Ratio IC50 [2]: 0.7

CCOCc1cc(CN2CCN(C)CC2)c(O)c2ncccc12
Ratio IC50 [3]: 1.3
Ratio IC50 [2]: 2.9

CN1CCN(C(c2ccncc2)c2ccc3cccnc3c2O)CC1 (stereo unspecified)
Ratio IC50 [3]: 1.6

Oc1c(C(c2ccccn2)N2CCCC2)ccc2cccnc12 (stereo unspecified)
Ratio IC50 [2]: 4.4

CCCOCc1cc(CN2CCN(C)CC2)c(O)c2ncccc12
Ratio IC50 [3]: 1.7
Ratio IC50 [2]: 3

CN1CCN(Cc2ccc3cccnc3c2O)CC1
Ratio IC50 [2]: 2.3

CCOCc1cc(CN2CCOCC2)c(O)c2ncccc12
Ratio IC50 [1]: 1.9
Ratio IC50 [2]: 4.1

CN1CCN(C(c2cccs2)c2ccc3cccnc3c2O)CC1 (stereo unspecified)
Ratio IC50 [1]: 0.8

Oc1c(CN2CCCC2)cc(Cl)c2cccnc12
Ratio IC50 [2]: 3.8

Oc1c(C(c2ccncc2)N2CCCC2)ccc2cccnc12 (stereo unspecified)
Ratio IC50 [1]: 1.6

CCCOCc1cc(CN2CCN(c3ccccc3)CC2)c(O)c2ncccc12
Ratio IC50 [3]: 1.7
Ratio IC50 [2]: 2.4

CCOCc1cc(CN2CCN(c3ccccc3)CC2)c(O)c2ncccc12
Ratio IC50 [3]: 1.5
Ratio IC50 [2]: 3.1

COCc1cc(CN2CCOCC2)c(O)c2ncccc12
Ratio IC50 [1]: 1.7
Ratio IC50 [3]: 1.1
Ratio IC50 [2]: 2.8

CC1CCN(Cc2cc(COC(C)C)c3cccnc3c2O)CC1
Ratio IC50 [2]: 4.1

COCc1cc(CN2CCN(c3ccccc3)CC2)c(O)c2ncccc12
Ratio IC50 [1]: 2.2
Ratio IC50 [2]: 3.9

CCN1CCN(C(c2cccnc2)c2ccc3cccnc3c2O)CC1 (stereo unspecified)
Ratio IC50 [1]: 2.1
Ratio IC50 [3]: 1

Oc1c(C(c2cccnc2)N2CCCC2)ccc2cccnc12 (stereo unspecified)
Ratio IC50 [1]: 1.8

COCc1cc(CN2CCCCC2)c(O)c2ncccc12
Ratio IC50 [3]: 1.3
Ratio IC50 [2]: 6.3

CCN1CCN(C(c2cccs2)c2ccc3cccnc3c2O)CC1 (stereo unspecified)
Ratio IC50 [1]: 0.6

Oc1c(C(c2ccccc2)N2CCOCC2)ccc2cccnc12 (stereo unspecified)
Ratio IC50 [1]: 1.8

CN1CCN(Cc2cnc3ccccc3c2O)CC1
Ratio IC50 [1]: 1.99

Oc1c(C(c2ccncc2)N2CCCCC2)ccc2cccnc12 (stereo unspecified)
Ratio IC50 [1]: 1.9
Ratio IC50 [2]: 7.8

CC(C)OCc1cc(CN2CCCCC2)c(O)c2ncccc12
Ratio IC50 [3]: 1.3
Ratio IC50 [2]: 3.9

CC1CCN(Cc2cc(Cl)c3cccnc3c2O)CC1
Ratio IC50 [2]: 6.1

Oc1ccc(CN2CCOCC2)c2cccnc12
Ratio IC50 [1]: 0.7

CCCOCc1cc(CN2CCCCC2)c(O)c2ncccc12
Ratio IC50 [3]: 1.5
Ratio IC50 [2]: 4.6

CCN1CCN(C(c2cc(Cl)c3cccnc3c2O)N2CCCC2)CC1 (stereo unspecified)
IC50 (MES-SA [4]; read-out: pIC50 (converted)): 3.31 µM
Ratio IC50 [1]: 2.8
IC50 (A-431 [5]): 8.71 µM
IC50 (MES-SA [6]; read-out: pIC50 (converted)): 3.31 µM
Ratio IC50 [3]: 1.3
IC50 (MES-SA/Dx5 [7]): 2.45 µM
IC50 (MES-SA/Dx5 [8]; read-out: pIC50 (converted)): 1.17 µM
Ratio IC50 [2]: 1.7
IC50 (A-431 [9]): 5.13 µM

Oc1ccccc1CN1CCNCC1
IC50 (MES-SA [6]; read-out: IC50): > 100 µM
IC50 (MES-SA/Dx5 [8]; read-out: IC50): > 100 µM

Oc1c(CN2CCCCCC2)cc(Cl)c2cccnc12
Ratio IC50 [3]: 1.3
Ratio IC50 [2]: 2.1

Oc1c(CN2CCc3ccccc3C2)ccc2cccnc12
IC50 (MES-SA [4]; read-out: IC50): 2.59 µM
Ratio IC50 [3]: 1.5
Ratio IC50 [2]: 2

Oc1c(CN2CCCC2)cc(Br)c2cccnc12
Ratio IC50 [1]: 9.8
Ratio IC50 [3]: 1.5
IC50 (MES-SA/Dx5 [7]): 2.69 µM
Ratio IC50 [2]: 2.9

COCc1cc(CN2CCC(C)CC2)c(O)c2ncccc12
Ratio IC50 [3]: 1.4
Ratio IC50 [2]: 6.1

Oc1c(CN2CCOCC2)cc(Br)c2cccnc12
Ratio IC50 [1]: 2.5
Ratio IC50 [3]: 1.5
Ratio IC50 [2]: 3.1

CCOC(=O)C1CCN(Cc2cc(Cl)c3cccnc3c2O)CC1
Ratio IC50 [2]: 4.1

CCN1CCN(C(c2ccccn2)c2cc(Cl)c3cccnc3c2O)CC1 (stereo unspecified)
Ratio IC50 [1]: 1.2

CCN(CC)Cc1cc(Cl)c2cccnc2c1O
Ratio IC50 [2]: 6.2

CCOCc1cc(CN2CCCCC2)c(O)c2ncccc12
Ratio IC50 [2]: 6

Oc1c(C(c2ccccc2)N2CCCCC2)cc(Cl)c2cccnc12 (stereo unspecified)
Ratio IC50 [1]: 1.1

CCOCc1cc(CN2CCC(C)CC2)c(O)c2ncccc12
Ratio IC50 [3]: 1.5
Ratio IC50 [2]: 5

Oc1ccc(CN2CCCC2)c2cccnc12
Ratio IC50 [1]: 1.5

Oc1c(C(c2ccccn2)N2CCCC2)cc(Cl)c2cccnc12 (stereo unspecified)
Ratio IC50 [2]: 3.7

Oc1c(CN2CCCCC2)cc(Br)c2cccnc12
Ratio IC50 [1]: 10.8
Ratio IC50 [2]: 3.2

Oc1c(CN2CCCCC2)ccc2cccnc12
Ratio IC50 [2]: 4.1

Oc1cccc2cccnc12 [OXYQUINOLINE]
Ratio IC50 [3]: 2.3

— ChEMBL document CHEMBL5154931, “Structure-Activity Relationships of 8-Hydroxyquinoline-Derived Mannich Bases with Tertiary Amines Targeting Multidrug-Resistant Cancer” (J Med Chem, 2022)
